{
  "source": "ChEMBL document CHEMBL5724801",
  "about": "“EUbOPEN Chemogenomics Library - Multiplex” (2024)",
  "key": {"[1]": {"tested_on": "U2OS", "assay": "Multiplex assay against U2OS", "assay_type": "toxicity, cell-based", "conditions": "human", "procedure,_shortened": "(§1)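 With compound added, live cells were imaged on a CQ1 microscope at 37°C and 5% CO2; staining with Hoechst33342, BioTracker Green Microtubule Cytoskeleton Dye, MitoTracker Red and Annexin V Alexa Fluor 680 had been done at seeding. The CellPathfinder machine-learning gating scheme split cells into Hoechst high-intensity objects or normal cells, normal cells into healthy, pyknosed or fragmented nuclei, and pyknosed cells into mitotic or apoptotic. The tubulin, mitochondrial-mass and membrane-permeability phenotypes are per cents of healthy-nucleus cells.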"}, "[2]": {"tested_on": "HEK-293T", "assay": "Multiplex assay against HEK293T", "assay_type": "toxicity, cell-based", "conditions": "human", "procedure,_shortened": "as §1"}, "[3]": {"conditions": "24 h, 1 µM, compound concentration 1 uM"}, "[4]": {"conditions": "24 h, 10 µM, compound concentration 10 uM"}, "[5]": {"conditions": "48 h, 1 µM, compound concentration 1 uM"}, "[6]": {"conditions": "48 h, 10 µM, compound concentration 10 uM"}, "[7]": {"conditions": "12 h, 1 µM, compound concentration 1 uM"}, "[8]": {"conditions": "12 h, 10 µM, compound concentration 10 uM"}},
  "note": "Values joined by “and” are separate entries in the source; they are usually repeats but may differ in a detail not shown here. Equal values may be shown once.",
  "data": [
    {"smiles": "CN(C)CCCn1cc(C2=C(c3c[nH]c4ccccc34)C(=O)NC2=O)c2ccccc21", "note": "[GF-109203]", "values": [
      {"measurement": "Population Pyknosed Nuclei (%)", "setting": "[1]; [3]", "result": "11.52% and 12.82%"},
      {"measurement": "Population Tubulin-Different-Phenotype (%)", "setting": "[1]; [3]", "result": "0.89% and 2.44%"},
      {"measurement": "Total Cell Count", "setting": "[1]; [3]", "result": "513 and 234"},
      {"measurement": "Population Apoptotic (%)", "setting": "[1]; [4]", "result": "66.23% and 81.33%"},
      {"measurement": "Population Fragmented Nuclei (%)", "setting": "[1]; [4]", "result": "2.13% and 6.99%"},
      {"measurement": "Population Healthy Nuclei (%)", "setting": "[1]; [4]", "result": "51.98% and 40.56%"},
      {"measurement": "Population Hoechst High Intensity Objects (%)", "setting": "[1]; [4]", "result": 0, "unit": "%"},
      {"measurement": "Population Membrane Permeable-Phenotype (%)", "setting": "[1]; [4]", "result": "35.67% and 50%"},
      {"measurement": "Population Mitotic Cells (%)", "setting": "[1]; [4]", "result": "33.77% and 18.67%"},
      {"measurement": "Population Normal (%)", "setting": "[1]; [4]", "result": 100, "unit": "%"},
      {"measurement": "Population Pyknosed Nuclei (%)", "setting": "[1]; [4]", "result": "45.9% and 52.45%"},
      {"measurement": "Population Tubulin-Different-Phenotype (%)", "setting": "[1]; [4]", "result": "60.23% and 58.62%"},
      {"measurement": "Total Cell Count", "setting": "[1]; [4]", "result": "329 and 143"},
      {"measurement": "Population Apoptotic (%)", "setting": "[1]; [5]", "result": "41.25% and 46.51%"},
      {"measurement": "Population Healthy Nuclei (%)", "setting": "[1]; [5]", "result": "88.82% and 68.86%"},
      {"measurement": "Population Hoechst High Intensity Objects (%)", "setting": "[1]; [5]", "result": "0% and 0.34%"},
      {"measurement": "Population Membrane Permeable-Phenotype (%)", "setting": "[1]; [5]", "result": "1.36% and 5.03%"},
      {"measurement": "Population Mitochondria Different-Phenotype (%)", "setting": "[1]; [5]", "result": "0% and 16.08%"},
      {"measurement": "Population Mitotic Cells (%)", "setting": "[1]; [5]", "result": "58.75% and 53.49%"},
      {"measurement": "Population Normal (%)", "setting": "[1]; [5]", "result": "100% and 99.66%"},
      {"measurement": "Population Pyknosed Nuclei (%)", "setting": "[1]; [5]", "result": "8.77% and 14.88%"},
      {"measurement": "Population Tubulin-Different-Phenotype (%)", "setting": "[1]; [5]", "result": "0.99% and 3.02%"},
      {"measurement": "Population Apoptotic (%)", "setting": "[1]; [6]", "result": "86.32% and 90.65%"},
      {"measurement": "Population Fragmented Nuclei (%)", "setting": "[1]; [6]", "result": "6.15% and 9.46%"},
      {"measurement": "Population Healthy Nuclei (%)", "setting": "[1]; [6]", "result": "28.62% and 18.24%"},
      {"measurement": "Population Hoechst High Intensity Objects (%)", "setting": "[1]; [6]", "result": "0.31% and 0%"},
      {"measurement": "Population Mitochondria Different-Phenotype (%)", "setting": "[1]; [6]", "result": "24.73% and 55.56%"},
      {"measurement": "Population Mitotic Cells (%)", "setting": "[1]; [6]", "result": "13.68% and 9.35%"},
      {"measurement": "Population Normal (%)", "setting": "[1]; [6]", "result": "99.69% and 100%"},
      {"measurement": "Population Pyknosed Nuclei (%)", "setting": "[1]; [6]", "result": "65.23% and 72.3%"},
      {"measurement": "Population Tubulin-Different-Phenotype (%)", "setting": "[1]; [6]", "result": "63.44% and 37.04%"},
      {"measurement": "Total Cell Count", "setting": "[1]; [6]", "result": "326 and 148"},
      {"measurement": "Population Apoptotic (%)", "setting": "[2]; [7]", "result": "9.36% and 6.29%"},
      {"measurement": "Population Fragmented Nuclei (%)", "setting": "[2]; [7]", "result": "1.17% and 4.02%"},
      {"measurement": "Population Hoechst High Intensity Objects (%)", "setting": "[2]; [7]", "result": "0.58% and 0%"},
      {"measurement": "Population Membrane Permeable-Phenotype (%)", "setting": "[2]; [7]", "result": "0% and 4.17%"},
      {"measurement": "Population Mitochondria Different-Phenotype (%)", "setting": "[2]; [7]", "result": "26.35% and 29.17%"},
      {"measurement": "Population Mitotic Cells (%)", "setting": "[2]; [7]", "result": "90.64% and 93.71%"},
      {"measurement": "Population Normal (%)", "setting": "[2]; [7]", "result": "99.42% and 100%"},
      {"measurement": "Population Pyknosed Nuclei (%)", "setting": "[2]; [7]", "result": "50% and 82.18%"},
      {"measurement": "Total Cell Count", "setting": "[2]; [7]", "result": "344 and 174"},
      {"measurement": "Population Apoptotic (%)", "setting": "[2]; [8]", "result": "11.11% and 17.19%"},
      {"measurement": "Population Fragmented Nuclei (%)", "setting": "[2]; [8]", "result": "4.81% and 3.4%"},
      {"measurement": "Population Hoechst High Intensity Objects (%)", "setting": "[2]; [8]", "result": "0.32% and 0%"},
      {"measurement": "Population Membrane Permeable-Phenotype (%)", "setting": "[2]; [8]", "result": "0% and 7.14%"},
      {"measurement": "Population Mitotic Cells (%)", "setting": "[2]; [8]", "result": "88.89% and 82.81%"},
      {"measurement": "Population Normal (%)", "setting": "[2]; [8]", "result": "99.68% and 100%"},
      {"measurement": "Population Pyknosed Nuclei (%)", "setting": "[2]; [8]", "result": "57.69% and 87.07%"},
      {"measurement": "Population Tubulin-Different-Phenotype (%)", "setting": "[2]; [8]", "result": "52.99% and 57.14%"},
      {"measurement": "Total Cell Count", "setting": "[2]; [8]", "result": "313 and 147"},
      {"measurement": "Population Apoptotic (%)", "setting": "[2]; [3]", "result": "15.57% and 18.97%"},
      {"measurement": "Population Fragmented Nuclei (%)", "setting": "[2]; [3]", "result": "1.6% and 5.42%"},
      {"measurement": "Population Healthy Nuclei (%)", "setting": "[2]; [3]", "result": "73.95% and 24.7%"},
      {"measurement": "Population Hoechst High Intensity Objects (%)", "setting": "[2]; [3]", "result": 0, "unit": "%"},
      {"measurement": "Population Membrane Permeable-Phenotype (%)", "setting": "[2]; [3]", "result": "1.36% and 4.88%"},
      {"measurement": "Population Mitochondria Different-Phenotype (%)", "setting": "[2]; [3]", "result": "10.84% and 17.07%"},
      {"measurement": "Population Mitotic Cells (%)", "setting": "[2]; [3]", "result": "84.43% and 81.03%"},
      {"measurement": "Population Normal (%)", "setting": "[2]; [3]", "result": 100, "unit": "%"},
      {"measurement": "Population Pyknosed Nuclei (%)", "setting": "[2]; [3]", "result": "24.45% and 69.88%"},
      {"measurement": "Population Tubulin-Different-Phenotype (%)", "setting": "[2]; [3]", "result": "17.62% and 12.2%"},
      {"measurement": "Population Apoptotic (%)", "setting": "[2]; [4]", "result": "27.17% and 24.46%"},
      {"measurement": "Population Fragmented Nuclei (%)", "setting": "[2]; [4]", "result": "2.62% and 2.48%"},
      {"measurement": "Population Hoechst High Intensity Objects (%)", "setting": "[2]; [4]", "result": 0, "unit": "%"},
      {"measurement": "Population Membrane Permeable-Phenotype (%)", "setting": "[2]; [4]", "result": 0, "unit": "%"},
      {"measurement": "Population Mitochondria Different-Phenotype (%)", "setting": "[2]; [4]", "result": "40.74% and 16.67%"},
      {"measurement": "Population Mitotic Cells (%)", "setting": "[2]; [4]", "result": "72.83% and 75.54%"},
      {"measurement": "Population Normal (%)", "setting": "[2]; [4]", "result": 100, "unit": "%"},
      {"measurement": "Population Pyknosed Nuclei (%)", "setting": "[2]; [4]", "result": "50.29% and 86.34%"},
      {"measurement": "Population Tubulin-Different-Phenotype (%)", "setting": "[2]; [4]", "result": "84.57% and 50%"},
      {"measurement": "Total Cell Count", "setting": "[2]; [4]", "result": "344 and 161"},
      {"measurement": "Population Apoptotic (%)", "setting": "[2]; [5]", "result": "10.45% and 22.58%"},
      {"measurement": "Population Fragmented Nuclei (%)", "setting": "[2]; [5]", "result": "0.57% and 1.08%"},
      {"measurement": "Population Healthy Nuclei (%)", "setting": "[2]; [5]", "result": "84.04% and 48.92%"},
      {"measurement": "Population Hoechst High Intensity Objects (%)", "setting": "[2]; [5]", "result": 0, "unit": "%"},
      {"measurement": "Population Membrane Permeable-Phenotype (%)", "setting": "[2]; [5]", "result": "3.01% and 1.1%"},
      {"measurement": "Population Mitochondria Different-Phenotype (%)", "setting": "[2]; [5]", "result": "32.1% and 38.46%"},
      {"measurement": "Population Mitotic Cells (%)", "setting": "[2]; [5]", "result": "89.55% and 77.42%"},
      {"measurement": "Population Normal (%)", "setting": "[2]; [5]", "result": 100, "unit": "%"},
      {"measurement": "Population Apoptotic (%)", "setting": "[2]; [6]", "result": "45.68% and 29.41%"},
      {"measurement": "Population Fragmented Nuclei (%)", "setting": "[2]; [6]", "result": "1.92% and 2.34%"},
      {"measurement": "Population Healthy Nuclei (%)", "setting": "[2]; [6]", "result": "46.15% and 18.13%"},
      {"measurement": "Population Hoechst High Intensity Objects (%)", "setting": "[2]; [6]", "result": "0% and 0.58%"},
      {"measurement": "Population Membrane Permeable-Phenotype (%)", "setting": "[2]; [6]", "result": "1.39% and 9.68%"},
      {"measurement": "Population Mitochondria Different-Phenotype (%)", "setting": "[2]; [6]", "result": "87.5% and 58.06%"},
      {"measurement": "Population Mitotic Cells (%)", "setting": "[2]; [6]", "result": "54.32% and 70.59%"},
      {"measurement": "Population Normal (%)", "setting": "[2]; [6]", "result": "100% and 99.42%"},
      {"measurement": "Population Pyknosed Nuclei (%)", "setting": "[2]; [6]", "result": "51.92% and 79.53%"},
      {"measurement": "Total Cell Count", "setting": "[2]; [6]", "result": "312 and 172"}
    ]}
  ]
}
